# Compound activity from PubChem BioAssay.
# Only a selection was taken, and hits are over-represented in it overall.
# H69AR inhibit: growth inhibitors of human H69AR lung tumor cells; 6% of 85,000 active; H69AR lung tumor viability, ATP luminescence, 72 h; stronger effect = lower value; viability, % at 10 µM; AID 598;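 active = viability at or below 40%; inactive = viability above 40%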;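 also: multidrug resistant small cell line overexpressing MRP-1 efflux transporter; 100% = mean luminescence of untreated control wells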
# HUVEC prolif 384: human endothelial cell proliferation inhibition. HUVEC proliferation, CellTiter-Glo luminescence, 72 h; stronger effect = lower value. viability, % at 10 µM (by protocol). 1.1% of 86,000 active. AID 648;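 active = viability at or below 30%; inactive = viability above 30%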;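 also: 100% = median luminescence of DMSO-only cell control wells on each plate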
# bCat KO growth: beta-catenin-lacking colon tumor cell growth suppression; HCT116 beta-catenin knockout viability, CellTiter-Glo, 60 h; stronger effect = lower value; viability, % at 10 µM; 1.5% of 140,000 active;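 active = viability at or under a set limit, the compound median less 4 SD, cut at about 6% in these data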;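 also: 0% = Hyamine 1622 control at 20 µM and 100% = untreated cell control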
# Fibroblast inh: blocks proliferation of human lung fibroblasts | 1.1% of 85,000 active | viability, % at 10 µM | LL 47 human lung fibroblast viability, ATP luminescence; stronger effect = lower value;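 active = viability at or below 50% in the single dose screen; inactive = viability above 50%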;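 also: compound exposure lasted 72 h before the ATP readout; 100% = median luminescence of untreated cell-only wells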
#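 Test system: LL 47 human lung fibroblasts / Incubation: 72 h compound exposure at 37 °C after overnight plating / Technique: luminescent ATP detection, CellTiter-Glo / Compound dosing: 0.1% DMSO in all compound wells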
# HCT116 PTEN-null: growth suppressors of cells with PTEN tumor suppressor deletion; HCT116 PTEN-null viability, CellTiter-Glo, 60 h; stronger effect = lower value; viability, % at 10 µM; 1.2% of 140,000 active; AID 827;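 active = viability at or below a set limit, 4 SD under the median of all tested compounds, cut at about 3.7% in these data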;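 also: PTEN knockout HCT116 line with beta catenin targeted HCT116 as companion control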
# Active calls of the source: *; . = no result given.
SMILES,H69AR inhibit,HUVEC prolif 384,bCat KO growth,Fibroblast inh,HCT116 PTEN-null
N#C/C(=C/c1ccc(N2CCCCC2)o1)c1cccc(F)c1,41,85,65,82,76
COc1ccc(-c2cc(C(=O)Nc3nc4ccccc4s3)c3ccccc3n2)cc1OC,.,.,61,.,50
CC(Sc1nnc(-c2cccs2)n1Cc1ccccc1)C(=O)NCc1ccc2c(c1)OCO2 (stereo not drawn),30*,79,79,87,74
C=CCn1c(SCc2nc3ccccc3c(=O)[nH]2)nc2ccccc2c1=O,5.6*,73,70,86,66
O=C(NC(=S)NCC1CCCO1)c1ccc([N+](=O)[O-])cc1 (stereo not drawn),.,.,96,.,96
Cc1cc(NC(=O)c2ccc3c(c2)C(=O)N(CCC(C)C)C3=O)no1,40*,93,72,99,68
CN(C)CCCN1c2ccccc2CCc2ccccc21,81,88,75,83,78
Cc1ccc(-c2nn3c(C)nnc3s2)cc1NC(=O)c1ccc(-c2cccc(Cl)c2)o1,4.2*,36,11,99,8
CCOC(=O)c1sc2nc(CC(=O)OC)nc(NCc3ccco3)c2c1C,64,97,79,96,67
O=C(Nc1ccc(F)cc1)c1ccccc1S(=O)(=O)c1ccccc1[N+](=O)[O-],.,.,95,.,93
COc1ccc(CN(C)Cc2nc3scc(-c4ccccc4)c3c(=O)[nH]2)cc1OC,.,.,36,.,39
CS/C(=N\S(=O)(=O)c1ccccc1)c1ccccc1,.,.,97,.,102
C[N+]1(C2CCC3CCCC2C3O)CCCC1 (stereo not drawn),.,.,97,.,94
c1cnc2c(c1)ccc1cccnc12,.,.,6.0*,.,5
Oc1ccc(COCc2ccccc2)c2cccnc12,1.6*,49,3.9*,14*,2.3*
COc1ccc(N=CC2=C(O)c3ccccc3C2=O)cc1,35*,83,73,104,60
Cc1nc(C)c2c(=O)cc(-c3ccccc3)[nH]c2n1,31*,57,27,61,30
CCc1c(C)c(C#N)c2nc3ccccc3n2c1Cl,.,.,4.0*,.,2.2*
O=c1[nH][nH]c(-c2ccccc2O)c1C(C[N+](=O)[O-])c1ccc(Br)cc1 (stereo not drawn),.,.,4.2*,.,1.6*
COc1ccc(C(=O)CSc2nnc(CN3CCCC3)n2-c2ccc(F)cc2)c(OC)c1,.,.,86,.,87
CCSc1nnc(NC(=O)C(CC)(C(F)(F)F)C(F)(F)F)s1,36*,73,77,95,69
Cc1ccc2nc(SC(C(=O)c3ccccc3)c3ccccc3)nc(C)c2c1 (stereo not drawn),.,.,98,.,91
CCc1nnc(NC(=O)C2c3ccccc3Oc3ccccc32)s1,89,92,60,88,65
COc1ccc(CN(CC2CCCO2)C(=O)CN2C(=O)C(C)Oc3ccc(C)cc32)cc1OC (stereo not drawn),40*,72,75,103,74
CCCc1ccc(Oc2cn[nH]c2-c2ccc(O)cc2O)cc1,29*,61,64,91,63
SMILES,H69AR inhibit,HUVEC prolif 384,bCat KO growth,Fibroblast inh,HCT116 PTEN-null
CC(C)(C)c1cc(NCCCn2ccnc2)n2ncc(-c3ccc(Cl)cc3)c2n1,5.2*,8.7*,20,45*,25
CCN1CCCC1CN(Cc1cc2ccc(C)cc2[nH]c1=O)C(=S)Nc1cccc(OC)c1 (stereo not drawn),.,.,3.5*,.,2.5*
COC(=O)COc1ccc(S(=O)(=O)Nc2ccc3c(c2)OCO3)cc1,85,65,93,76,99
Clc1ccc(C(c2nnnn2C2CCCC2)N2CCN(Cc3ccncc3)CC2)cc1 (stereo not drawn),.,.,78,.,73
Cc1cccc(-n2nc3c([n+]2[O-])CCc2nonc2-3)c1C,.,.,91,.,104
C=CCNC(=O)c1c(Cl)nc(C)c([N+](=O)[O-])c1C,.,.,94,.,84
CC1CCN(c2nc(Cl)nc(Nc3ccc([N+](=O)[O-])cc3)n2)CC1,.,.,2.2*,.,13
CCCCCCOc1ccc(-c2ccc(C#N)cn2)cc1,.,.,66,.,64
